Key:
A549 = assay: Cytotoxicity against human A549 cells by sulforhodamine B assay; format: functional, cell-based
BV-2 = assay: Anti-neuroinflammatory activity in mouse BV2 cells assessed as inhibition of LPS-induced NO production pretreated for 30 mins before LPS-stimulation measured after 24 hrs by Griess reaction; format: functional, cell-based
How it was run: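 Murine BV-2 microglia activated with LPS; NO output was estimated from nitrite, its soluble oxidation product, measured in the culture medium with the Griess reaction. The value is the IC50 for lowering that nitrite.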

[1] = Cytotoxicity against LPS-stimulated mouse BV2 cells assessed as cell viability after 24 hrs by MTT assay relative to control; format: cell-based, BV-2; settings: read-out: Activity
SK-OV-3 = assay: Cytotoxicity against human SKOV3 cells by sulforhodamine B assay; format: functional, cell-based
SK-MEL-2 = assay: Cytotoxicity against human SK-MEL-2 cells by sulforhodamine B assay; format: functional, cell-based
HUVEC [2] = assay: Cytotoxicity against HUVEC by sulforhodamine B assay; format: cell-based; settings: Homo sapiens
HUVEC [3] = assay: Selectivity index, ratio of IC50 for HUVEC to IC50 for human SKMEL2 cells

SMILES	IC50 (A549) [µM]	IC50 (BV-2) [µM]	viability at 24 h [1] [%]	IC50 (SK-OV-3) [µM]	IC50 (SK-MEL-2) [µM]	IC50 (HUVEC [2]) [µM]	Ratio IC50 (HUVEC [3])
COc1cc([C@@H](O)[C@@H](CO)Oc2ccc(CCCO)cc2OC)ccc1O	> 10	52	97.5	> 10	> 10		
COc1cc([C@H](O)[C@H](CO)Oc2ccc(CCCO)cc2OC)ccc1O	> 10	53	96.7	> 10	> 10		
COc1ccc([C@H]2O[C@H](c3cc(OC)c(OC)c(OC)c3)[C@@H](C)[C@@H]2C)cc1OC	> 10	125	87.3	> 10	> 10		
C/C=C/c1cc(OC)c(O[C@H](C)[C@H](O)c2cc(OC)c(OC)c(OC)c2)c(OC)c1	> 10	> 200	101	> 10	> 10		
C/C=C/c1cc(OC)c(O[C@H](C)[C@H](O)c2ccc(OC)c(OC)c2)c(OC)c1	> 10	176	102	> 10	> 10		
COc1cc([C@@H]2c3cc4c(cc3[C@@H](O[C@@H]3O[C@@H]5CO[C@@H](C)O[C@H]5[C@H](O)[C@H]3O)[C@H]3COC(=O)[C@H]23)OCO4)cc(OC)c1O [ETOPOSIDE]	0.44			1.31	0.41	1.86	
COc1ccc([C@H]2O[C@H](c3ccc(OC)c(OC)c3)[C@@H](C)[C@H]2C)cc1OC [GANSCHISANDRINE]	> 10	76	104	> 10	> 10		
COc1ccc([C@H]2O[C@H](c3cc(OC)c(OC)c(OC)c3)[C@@H](C)[C@H]2C)cc1OC [LIGRAMINOL A]	6.92	21.5	88.6	9.44	4.53	27.2	6
COc1cc([C@@H]2O[C@@H](c3cc(OC)c(O)c(OC)c3)[C@H](CO[C@@H]3O[C@H](CO)[C@@H](O)[C@H](O)[C@H]3O)[C@H]2CO)cc(OC)c1O [LIGRAMINOL B]	> 10	23	84.4	> 10	> 10		
C/C=C\c1ccc(O[C@H](C)[C@H](OC(C)=O)c2ccc(OC)c(OC)c2)c(OC)c1 [LIGRAMINOL C]	9.54	16.2	90.5	> 10	> 10	25.9	
COc1ccc(C[C@@H](CO)Oc2ccc(CCCO)cc2OC)cc1OC [LIGRAMINOL D]	8.28	18.4	98.4	> 10	> 10	22.6	
COc1cc(C[C@H](CO)Oc2ccc(CCCO)cc2OC)ccc1O [LIGRAMINOL E]	> 10	> 200	97.1	> 10	> 10		
CNC(=N)NCCC[C@H](N)C(=O)O [TILARGININE]		15.4	98.7				
COc1ccc([C@H]2O[C@@H](c3ccc(OC)c(OC)c3)[C@H](C)[C@H]2C)cc1OC [VERAGUENSIN]	> 10	48.4	104	> 10	> 10		

Reference: ChEMBL document CHEMBL1926650, “Bioactive lignans from the rhizomes of Acorus gramineus” (J Nat Prod, 2011)
